Experimental data as given in ChEMBL document CHEMBL1122704, “Syntheses and anthelmintic activity of alkyl 5(6)-(substituted-carbamoyl)- and 5(6)-(disubstituted-carbamoyl)benzimidazole-2-carbamates and related compounds” (1984).
The source made the active and inactive calls. No cut-off for these calls is given here.

What was measured:
Ancylostoma ceylanicum = assay: Compound was evaluated for the biological activity against Ancylostoma ceylanicum in hamsters at the 250 mg/kg; assay type: functional
Summary of the method: (§1)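 Hamsters of either sex (40–60 g) infected orally with 60 third-stage larvae. Test compound given orally as a single dose on day 20 ± 1 postinfection, starting at 250 mg/kg × 1. Lower doses were used for active compounds to establish dose–response. Method of Ray et al. as modified locally.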

Rattus norvegicus [1] = assay: Compound was evaluated for the biological activity against Hymenolepsis nana (rats) at the 250 mg/kg; insignificant activity; assay type: functional, organism-based; set-up: dose 250 mg/kg
Summary of the method: (§2)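 Male rats (25–35 g) infected orally with 200 viable eggs. Infection confirmed by ovoscopic examination on days 17–20 postinoculation. Positive rats dosed orally on day 20 ± 1, initially 250 mg/kg × 1, then lower doses for dose–response. Method of Steward.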

[2] = system: Nippostrongylus brasiliensis; assay: (§3) Anti-nematode activity against Nippostrongylus brasiliensis in rats at 250 mg/kg; Insignificant activity.; assay type: functional
Rattus norvegicus [3] = assay: Compound was evaluated for the biological activity against Hymenolepsis nana (rats) at the 250 mg/kg; assay type: functional; summary of the method: as §2
Cricetinae gen. sp. [4] = assay: Compound was evaluated for the biological activity against Ancylostoma ceylanicum in hamsters at the 100-6.25 mg/kg; assay type: functional, Cricetulus griseus; summary of the method: as §1
Rattus norvegicus [5] = assay: Compound was evaluated for the biological activity against Nippostrongylus brasiliensis in rats at the 250 mg/kg; assay type: functional
Summary of the method: (§4)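 Male rats (25–40 g) inoculated subcutaneously with 500 larvae taken from 6–8-day-old fecal culture. Compounds given orally on day 9 postinfection at 250 mg/kg × 3, with lower doses as follow-up for active compounds. Steward technique as modified by Katiyar and Sen.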

Rattus norvegicus [6] = assay: Efficiency against L carinii (filarid worm) in cotton (against both microfilariae and adults) rat at the 50 x 5 mg/kg (po); inactive; assay type: functional, organism-based; set-up: dose 5 mg/kg; details: at 5 mg/kg
Rattus norvegicus [7] = assay: Efficiency against L carinii (filarid worm) in cotton (against both microfilariae and adults) rat at the 10 x 5 mg/kg (ip); inactive; assay type: functional, organism-based; set-up: dose 5 mg/kg; details: at 5 mg/kg
Rattus norvegicus [8] = assay: Efficiency against L carinii (filarid worm) in cotton (against microfilariae and inactive against adults) rat at 100 x 5 mg/kg (po); assay type: functional
Canis familiaris [9] = assay: Efficiency against Ancylostoma ceylanicum (hookworm) in dog at the 25 x 3 mg/kg; assay type: functional, Canis lupus familiaris
Mus musculus = assay: Efficiency against Syphacia obvelata (pinworm) in mouse at the 12.5 x 3 mg/kg; assay type: functional
Summary of the method: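 Adult mice of both sexes (20–30 g) with pinworm infection, assessed by Standon's method. Oral dosing started at 25 mg/kg × 3, followed by lower doses for active compounds. Mebendazole at 50 mg/kg × 3 served as positive control.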

Rattus norvegicus [10] = assay: Efficiency against L carinii (filarid worm) in cotton (on microfilariae) rat at the 30 x 5 mg/kg (ip); assay type: functional
Canis familiaris [11] = assay: Efficiency against Ancylostoma ceylanicum (hookworm) in dog at the 10 x 3 mg/kg; assay type: functional, Canis lupus familiaris
Rattus norvegicus [12] = assay: Compound was evaluated for the biological activity against Nippostrongylus brasiliensis in rats at the 100-50 mg/kg; assay type: functional; summary of the method: as §4
Rattus norvegicus [13] = assay: Compound was evaluated for the biological activity against Hymenolepsis nana (rats) at the 25 mg/kg; assay type: functional; summary of the method: as §2
Canis familiaris (dog) [14] = assay: Efficiency against Taenia species. (tapeworm) in dog at the 25 x 3 mg/kg; inactive; details: at 3 mg/kg
Rattus norvegicus [15] = assay: Compound was evaluated for the biological activity against Nippostrongylus brasiliensis in rats at the 25 mg/kg; assay type: functional; summary of the method: as §4
Rattus norvegicus [16] = assay: Compound was evaluated for the biological activity against Hymenolepsis nana (rats) at the 100-50 mg/kg; assay type: functional; summary of the method: as §2
Felis catus [17] = assay: Efficiency against Ancylostoma tubaeformis (hookworm) in cat at the 25 x 3 mg/kg; assay type: functional
Canis familiaris (dog) [18] = assay: Efficiency against Toxocara species. (Ascaris) in dog at the 25 x 3 mg/kg
Rattus norvegicus [19] = assay: Efficiency against L carinii (filarid worm) in cotton (against adults) rat at the 30 x 5 mg/kg (ip); assay type: functional
Rattus norvegicus [20] = assay: Efficiency against L carinii (filarid worm) in cotton (on adults) rat at the 30 x 5 mg/kg (ip); assay type: functional
Cricetinae gen. sp. [21] = assay: Compound was evaluated for the biological activity against Ancylostoma ceylanicum in hamsters at the 3.12 mg/kg; assay type: functional, Cricetulus griseus; summary of the method: as §1
Felis catus [22] = assay: Efficiency against Ancylostoma tubaeformis (hookworm) in cat at the 10 x 3 mg/kg; inactive; assay type: functional, organism-based; set-up: dose 3 mg/kg; details: at 3 mg/kg
Rattus norvegicus [23] = assay: Compound was evaluated for the biological activity against Hymenolepsis nana (rats)at the 250 mg/kg; insignificant activity; assay type: functional, organism-based; set-up: dose 250 mg/kg; summary of the method: as §2
Cricetinae gen. sp. [24] = assay: Compound was evaluated for the biological activity against Ancylostoma ceylanicum in hamsters at the 100-25 mg/kg; assay type: functional, Cricetulus griseus; summary of the method: as §1
Rattus norvegicus [25] = assay: Compound was evaluated for the biological activity against Hymenolepsis nana (rats) at the 50 mg/kg; assay type: functional; summary of the method: as §2
Cricetinae gen. sp. [26] = assay: Compound was evaluated for the biological activity against Ancylostoma ceylanicum in hamsters at the 10 mg/kg; assay type: functional, Cricetulus griseus; summary of the method: as §1
Rattus norvegicus [27] = assay: Compound was evaluated for the biological activity against Hymenolepsis nana (rats) at the 100 mg/kg; assay type: functional; summary of the method: as §2
Cricetinae gen. sp. [28] = assay: Compound was evaluated for the biological activity against Ancylostoma ceylanicum in hamsters at the 250 mg/kg; insignificant activity; assay type: functional, organism-based; set-up: dose 250 mg/kg; details: Cricetulus griseus; summary of the method: as §1
[29] = as §3; assay type: functional
Rattus norvegicus [30] = assay: Compound was evaluated for the biological activity against Hymenolepsis nana (rats) aat the 250 mg/kg; assay type: functional; summary of the method: as §2
Cricetinae gen. sp. [31] = assay: Compound was evaluated for the biological activity against Ancylostoma ceylanicum in hamsters at the 50 mg/kg; assay type: functional, Cricetulus griseus; summary of the method: as §1
Cricetinae gen. sp. [32] = assay: Compound was evaluated for the biological activity against Ancylostoma ceylanicum in hamsters at the 100 mg/kg; assay type: functional, Cricetulus griseus; summary of the method: as §1
Cricetinae gen. sp. [33] = assay: Compound was evaluated for the biological activity against Ancylostoma ceylanicum (hamsters and dogs) at the 50 mg/kg; assay type: functional, Cricetulus griseus
Rattus norvegicus [34] = assay: Compound was evaluated for the biological activity against Nippostrongylus brasiliensis (rats) at the 100 mg/kg; assay type: functional; summary of the method: as §4
Cricetinae gen. sp. [35] = assay: Compound was evaluated for the biological activity against Ancylostoma ceylanicum in hamsters at the 100 mg/kg; insignificant activity; assay type: functional, organism-based; set-up: dose 100 mg/kg; details: Cricetulus griseus; summary of the method: as §1
Rattus norvegicus [36] = assay: Compound was evaluated for the biological activity against Hymenolepsis nana (rats) at the 200 mg/kg; assay type: functional; summary of the method: as §2

SMILES | Activity (Ancylostoma ceylanicum) [%] | Activity (Rattus norvegicus [1]) | Activity [2] | Activity (Rattus norvegicus [3]) [%] | other results
COC(=O)Nc1nc2cc(C(=O)NCCNC(=O)c3ccc4[nH]c(NC(=O)OC)nc4c3)ccc2[nH]1 | 50 | inactive | inactive | – | –
COC(=O)Nc1nc2cc(C(=O)Nc3ccc(F)cc3)ccc2[nH]1 | 100 | – | inactive | 100 | –
COC(=O)Nc1nc2cc(C(=O)N3CCN(c4ccccn4)CC3)ccc2[nH]1 | 100 | – | – | 100 | Activity (Cricetinae gen. sp. [4]): 100%; Activity (Rattus norvegicus [5]): 100%; Efficiency (Rattus norvegicus [6]): inactive; Efficiency (Rattus norvegicus [7]): inactive; Efficiency (Rattus norvegicus [8]): 94.8%; Efficiency (Canis familiaris [9]): 100%; Efficiency (Mus musculus): 100%; Efficiency (Rattus norvegicus [10]): 97%; Efficiency (Canis familiaris [11]): 100%; Activity (Rattus norvegicus [12]): 100%; Activity (Rattus norvegicus [13]): 100%; Efficiency (Canis familiaris (dog) [14]): inactive; Activity (Rattus norvegicus [15]): 60%; Activity (Rattus norvegicus [16]): 100%; Efficiency (Felis catus [17]): 100%; Efficiency (Canis familiaris (dog) [18]): 100%; Efficiency (Rattus norvegicus [19]): 100%; Efficiency (Rattus norvegicus [20]): 100%; Activity (Cricetinae gen. sp. [21]): 88%; Efficiency (Felis catus [22]): inactive
COC(=O)Nc1nc2cc(C(=O)NC3CCCCC3)ccc2[nH]1 | 100 | inactive | – | – | Activity (Rattus norvegicus [5]): 63.2%
COC(=O)Nc1nc2cc(C(=O)Nc3ccccn3)ccc2[nH]1 | 95 | inactive | inactive | – | –
COC(=O)Nc1nc2cc(C(=O)N3CCCCC3)ccc2[nH]1 | 100 | – | – | – | Activity (Rattus norvegicus [23]): inactive
COC(=O)Nc1nc2cc(C(=O)Nc3ccncc3)ccc2[nH]1 | 75 | inactive | inactive | – | –
COC(=O)Nc1nc2cc(C(=O)NCc3ccco3)ccc2[nH]1 | 100 | – | inactive | 100 | Activity (Cricetinae gen. sp. [24]): 100%; Activity (Rattus norvegicus [25]): 100%; Activity (Cricetinae gen. sp. [26]): 57%; Activity (Rattus norvegicus [13]): 100%; Activity (Rattus norvegicus [27]): 100%
COC(=O)Nc1nc2cc(C(=O)Nc3nc4ccc(OC)cc4s3)ccc2[nH]1 | – | inactive | – | – | Activity (Cricetinae gen. sp. [28]): inactive; Activity [29]: 86.6%
COC(=O)Nc1nc2cc(C(=O)N3CCOCC3)ccc2[nH]1 | 100 | – | – | 100 | Activity (Cricetinae gen. sp. [4]): 100%; Activity (Rattus norvegicus [5]): 100%; Activity (Rattus norvegicus [25]): 100%; Activity (Rattus norvegicus [12]): 100%; Activity (Rattus norvegicus [15]): 50%; Activity (Cricetinae gen. sp. [21]): 83%; Activity (Rattus norvegicus [27]): 100%
COC(=O)Nc1nc2cc(C(=O)NCCc3ccc(NC(=O)c4ccc5[nH]c(NC(=O)OC)nc5c4)cc3)ccc2[nH]1 | 50 | inactive | inactive | – | –
COC(=O)Nc1nc2cc(C(=O)Nc3ccc(S(=O)(=O)c4ccc(NC(=O)c5ccc6[nH]c(NC(=O)OC)nc6c5)cc4)cc3)ccc2[nH]1 | 48.2 | inactive | inactive | – | –
COC(=O)Nc1nc2cc(C(=O)N3CCN(c4ccccc4)CC3)ccc2[nH]1 | 100 | – | – | – | Activity (Cricetinae gen. sp. [4]): 100%; Activity (Rattus norvegicus [5]): 100%; Activity (Rattus norvegicus [25]): 100%; Activity (Rattus norvegicus [12]): 100%; Activity (Rattus norvegicus [15]): 86.6%; Activity (Cricetinae gen. sp. [21]): 77%; Activity (Rattus norvegicus [27]): 100%; Activity (Rattus norvegicus [30]): 100%
COC(=O)Nc1nc2cc(C(=O)Nc3nccs3)ccc2[nH]1 | – | inactive | inactive | – | Activity (Cricetinae gen. sp. [28]): inactive
CCCCNC(=O)c1ccc2[nH]c(NC(=O)OC)nc2c1 | 100 | – | inactive | 100 | –
COC(=O)Nc1nc2cc(NC(=O)c3ccc(C(=O)Nc4ccc5[nH]c(NC(=O)OC)nc5c4)cc3)ccc2[nH]1 | 100 | inactive | inactive | – | Activity (Cricetinae gen. sp. [31]): 66.6%
COC(=O)Nc1nc2cc(C(=O)Nc3cccc(C)n3)ccc2[nH]1 | 100 | – | inactive | 100 | Activity (Cricetinae gen. sp. [32]): 100%; Activity (Cricetinae gen. sp. [31]): 92.5%
CCCN(CCC)C(=O)c1ccc2[nH]c(NC(=O)OC)nc2c1 | 100 | – | inactive | 100 | Activity (Cricetinae gen. sp. [32]): 75%; Activity (Rattus norvegicus [27]): 100%
COC(=O)Nc1nc2cc(C(=O)N(C(C)C)C(C)C)ccc2[nH]1 | 100 | – | – | 100 | Activity (Cricetinae gen. sp. [33]): 88.8%; Activity (Cricetinae gen. sp. [32]): 100%; Activity (Rattus norvegicus [5]): 100%; Activity (Rattus norvegicus [25]): 100%; Activity (Rattus norvegicus [34]): 100%
COC(=O)Nc1nc2cc(C(=O)Nc3ccccc3)ccc2[nH]1 | 87 | – | inactive | – | –
CCN(CC)C(=O)c1ccc2[nH]c(NC(=O)OC)nc2c1 | 100 | – | – | 100 | Activity (Rattus norvegicus [5]): 100%
CCOC(=O)Nc1nc2cc(C(=O)NCCc3ccc(OC)c(OC)c3)ccc2[nH]1 | – | inactive | – | – | –
CCOC(=O)Nc1nc2cc(C(=O)Nc3ccccc3)ccc2[nH]1 | 50 | inactive | inactive | – | –
COC(=O)Nc1nc2cc(C(=O)NC3=NCCS3)ccc2[nH]1 | 100 | – | inactive | 100 | Activity (Cricetinae gen. sp. [31]): 55.5%; Activity (Cricetinae gen. sp. [35]): inactive
COC(=O)Nc1nc2cc(C(=O)Nc3ncc(C)s3)ccc2[nH]1 | 100 | – | inactive | 100 | Activity (Rattus norvegicus [27]): 100%
CCCCCCCCNC(=O)c1ccc2[nH]c(NC(=O)OC)nc2c1 | 100 | – | inactive | – | Activity (Rattus norvegicus [36]): 100%
COC(=O)Nc1nc2cc(C(=O)Nc3ccc(Sc4ccc(NC(=O)c5ccc6[nH]c(NC(=O)OC)nc6c5)cc4)cc3)ccc2[nH]1 | 48.2 | inactive | inactive | – | –
CNC(=O)c1ccc2[nH]c(NC(=O)OC)nc2c1 | 95 | – | inactive | 100 | –
